For seven compounds, MIC results are on record in ChEMBL document CHEMBL1806410, “Design and synthesis of pyridine-substituted itraconazole analogues with improved antifungal activities, water solubility and bioavailability” (Bioorg Med Chem Lett, 2011).

Values after ≈ are worked out from the molar mass of the structure shown.

The term MIC denotes the least concentration at which growth counts as inhibited. Read a high MIC as a need for much substance.

Holding throughout (format): functional
Experiment [1] concerns Aspergillus flavus. Briefly: Antifungal activity against Aspergillus flavus JLC 30784 by broth microdilution method. Summed up:
(§1)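 MICs were determined by broth microdilution following NCCLS guidelines (M38-P for filamentous fungi). The panel covered four yeast species and two Aspergillus species, with two strains per species. Itraconazole served as positive control.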
(In broth dilution the organism is exposed to a series of concentrations in liquid medium.)

Experiment [2] has as its system Pichia kudriavzevii. Briefly: Antifungal activity against Candida krusei JLC 30386 by broth microdilution method. Summed up:
as §1

In experiment [3] the test system is Pichia kudriavzevii. Briefly: Antifungal activity against Candida krusei JLC 30366 by broth microdilution method. Summed up:
as §1

Experiment [4] concerns Candida albicans. Briefly: Antifungal activity against Candida albicans JLC 30364 by broth microdilution method. Summed up: as §1
In experiment [5] the test system is Candida parapsilosis. Briefly: Antifungal activity against Candida parapsilosis JLC 30365 by broth microdilution method. The settings on record: Lodderomyces parapsilosis. In short, it runs like this: as §1
Experiment [6] relates to Candida albicans. Briefly: Antifungal activity against Candida albicans JLC 31374 by broth microdilution method. Summed up: as §1
Experiment [7] relates to Cryptococcus neoformans. Briefly: Antifungal activity against Cryptococcus neoformans JLC 50122 by broth microdilution method. Summed up: as §1
Experiment [8] concerns Aspergillus fumigatus. Briefly: Antifungal activity against Aspergillus fumigatus JLC 30506 by broth microdilution method. Summed up:
as §1

For experiment [9], the system named is Aspergillus flavus. Briefly: Antifungal activity against Aspergillus flavus JLC 40437 by broth microdilution method. Summed up: as §1
For experiment [10], the system named is Candida parapsilosis. Briefly: Antifungal activity against Candida parapsilosis JLC 30275 by broth microdilution method. The following applies: Lodderomyces parapsilosis. In short, it runs like this: as §1
The test system of experiment [11] is Cryptococcus neoformans. Briefly: Antifungal activity against Cryptococcus neoformans JLC 50123 by broth microdilution method. In short, it runs like this: as §1
Experiment [12] concerns Aspergillus fumigatus. Briefly: Antifungal activity against Aspergillus fumigatus JLC 30883 by broth microdilution method. Summed up: as §1

Consider `O=c1n(-c2ccc(N3CCN(c4ccc(OC[C@H]5CO[C@](Cn6cncn6)(c6ccc(F)cc6F)O5)cc4)CC3)nc2)cnn1CCCO`, for which the MIC is 0.25 µg/mL (≈ 0.37 µM) in [1]; 0.0625 µg/mL (≈ 0.0925 µM) in [2]; 0.0625 µg/mL (≈ 0.0925 µM) in [3]; under 0.0625 µg/mL in experiment [4]; 0.0625 µg/mL (≈ 0.0925 µM) in [5]; under 0.0625 µg/mL in experiment [6]. In addition, the MIC in experiment [7] was under 0.0625 µg/mL; in [8], 1 µg/mL (≈ 1.48 µM); in [9] it was 0.25 µg/mL (≈ 0.37 µM); in experiment [10], 0.0625 µg/mL (≈ 0.0925 µM); in [11] it was under 0.0625 µg/mL; in experiment [12], 1 µg/mL (≈ 1.48 µM).
On to `CCC(C)n1ncn(-c2ccc(N3CCN(c4ccc(OC[C@H]5CO[C@](Cn6cncn6)(c6ccc(F)cc6F)O5)cc4)CC3)nc2)c1=O` (stereo partly drawn), for which the MIC in [1] was 0.25 µg/mL (≈ 0.371 µM); in [2] it was 0.125 µg/mL (≈ 0.186 µM); in experiment [3], 0.125 µg/mL (≈ 0.186 µM); in experiment [4], under 0.0038 µg/mL; in experiment [5] it was 0.25 µg/mL (≈ 0.371 µM); in experiment [6], under 0.0038 µg/mL. Further, the MIC was 0.5 µg/mL (≈ 0.742 µM) in experiment [7]; 0.0625 µg/mL (≈ 0.0928 µM) in [8]; 0.25 µg/mL (≈ 0.371 µM) in experiment [9]; 0.25 µg/mL (≈ 0.371 µM) in experiment [10]; 0.5 µg/mL (≈ 0.742 µM) in experiment [11]; 0.0625 µg/mL (≈ 0.0928 µM) in experiment [12].
As to `O=c1n(-c2ccc(N3CCN(c4ccc(OC[C@H]5CO[C@](Cn6cncn6)(c6ccc(F)cc6F)O5)cc4)CC3)nc2)cnn1Cc1ccccc1`, the MIC in experiment [1] was 0.25 µg/mL (≈ 0.353 µM); in experiment [2] it was 0.5 µg/mL (≈ 0.706 µM); in experiment [3], 0.5 µg/mL (≈ 0.706 µM); in experiment [4], under 0.0038 µg/mL; in [5], 0.25 µg/mL (≈ 0.353 µM); in [6], under 0.0038 µg/mL. In addition, the MIC amounted to 0.25 µg/mL (≈ 0.353 µM) in experiment [7]; 0.125 µg/mL (≈ 0.177 µM) in [8]; 0.25 µg/mL (≈ 0.353 µM) in [9]; 0.25 µg/mL (≈ 0.353 µM) in experiment [10]; 0.25 µg/mL (≈ 0.353 µM) in experiment [11]; 0.125 µg/mL (≈ 0.177 µM) in experiment [12].
For the compound `CC(C)(CO)Cn1ncn(-c2ccc(N3CCN(c4ccc(OC[C@H]5CO[C@](Cn6cncn6)(c6ccc(F)cc6F)O5)cc4)CC3)nc2)c1=O`, the MIC in experiment [1] was found to be 0.125 µg/mL (≈ 0.178 µM); in experiment [2], 0.25 µg/mL (≈ 0.355 µM); in experiment [3], 0.25 µg/mL (≈ 0.355 µM); in experiment [4], 0.0625 µg/mL (≈ 0.0888 µM); in [5], 0.5 µg/mL (≈ 0.71 µM); in [6], 0.0625 µg/mL (≈ 0.0888 µM). Moreover, the MIC in experiment [7] was found to be 0.125 µg/mL (≈ 0.178 µM); in experiment [8], 0.125 µg/mL (≈ 0.178 µM); in [9], 0.125 µg/mL (≈ 0.178 µM); in experiment [10], 0.5 µg/mL (≈ 0.71 µM); in experiment [11], 0.125 µg/mL (≈ 0.178 µM); in [12] it was 0.125 µg/mL (≈ 0.178 µM).
As for `CC(CO)Cn1ncn(-c2ccc(N3CCN(c4ccc(OC[C@H]5CO[C@](Cn6cncn6)(c6ccc(F)cc6F)O5)cc4)CC3)nc2)c1=O` (stereo partly drawn), the MIC is over 0.5 µg/mL in [1]; 0.125 µg/mL (≈ 0.181 µM) in [2]; 0.125 µg/mL (≈ 0.181 µM) in experiment [3]; 0.0625 µg/mL (≈ 0.0906 µM) in experiment [4]; 2 µg/mL (≈ 2.9 µM) in experiment [5]; 0.0625 µg/mL (≈ 0.0906 µM) in [6]. The MIC in experiment [7] was 0.0625 µg/mL (≈ 0.0906 µM); in experiment [8], over 32 µg/mL; in [9] it was over 0.5 µg/mL; in experiment [11] it was 0.0625 µg/mL (≈ 0.0906 µM); in experiment [12], over 32 µg/mL.
In the case of `CC(CO)n1ncn(-c2ccc(N3CCN(c4ccc(OC[C@H]5CO[C@](Cn6cncn6)(c6ccc(F)cc6F)O5)cc4)CC3)nc2)c1=O` (stereo partly drawn), the minimal inhibitory concentration (MIC) in experiment [1] was 0.25 µg/mL (≈ 0.37 µM); in [2], over 2 µg/mL; in [3] it was over 2 µg/mL; in experiment [4] it was under 0.0625 µg/mL; in experiment [5] it was under 0.0625 µg/mL; in experiment [6] it was under 0.0625 µg/mL. Besides, the MIC in [7] is under 0.0625 µg/mL; in experiment [8], 1 µg/mL (≈ 1.48 µM); in [9], 0.25 µg/mL (≈ 0.37 µM); in [10], under 0.0625 µg/mL; in experiment [11] it was under 0.0625 µg/mL; in experiment [12] it was 1 µg/mL (≈ 1.48 µM).
Regarding `CC(CCO)n1ncn(-c2ccc(N3CCN(c4ccc(OC[C@H]5CO[C@](Cn6cncn6)(c6ccc(F)cc6F)O5)cc4)CC3)nc2)c1=O` (stereo partly drawn), the MIC in [1] was 4 µg/mL (≈ 5.8 µM); in experiment [2] it was 2 µg/mL (≈ 2.9 µM); in experiment [3], 2 µg/mL (≈ 2.9 µM); in experiment [4], under 0.0625 µg/mL; in experiment [5], under 0.0625 µg/mL; in experiment [6], under 0.0625 µg/mL. In addition, the MIC was 0.0625 µg/mL (≈ 0.0906 µM) in experiment [7]; 4 µg/mL (≈ 5.8 µM) in experiment [8]; 4 µg/mL (≈ 5.8 µM) in experiment [9]; under 0.0625 µg/mL in experiment [10]; 0.0625 µg/mL (≈ 0.0906 µM) in experiment [11]; 4 µg/mL (≈ 5.8 µM) in [12].
